# Assay outcomes: PubChem, several laboratories
# DNMT1 inh: human DNMT1 methyltransferase inhibitors, primary screen, biochemical, molecular beacon, fluorescence, HinP1I cleavage, uHTS. DNA (cytosine-5)-methyltransferase 1 (Homo sapiens), P26358. inhibition (reported as % activation of signal), % at 10 µM. hit rate 0.83% among 360,000; in the data active = inhibition above about 50%
# Target sequence (P26358 504-1616 limits assumed): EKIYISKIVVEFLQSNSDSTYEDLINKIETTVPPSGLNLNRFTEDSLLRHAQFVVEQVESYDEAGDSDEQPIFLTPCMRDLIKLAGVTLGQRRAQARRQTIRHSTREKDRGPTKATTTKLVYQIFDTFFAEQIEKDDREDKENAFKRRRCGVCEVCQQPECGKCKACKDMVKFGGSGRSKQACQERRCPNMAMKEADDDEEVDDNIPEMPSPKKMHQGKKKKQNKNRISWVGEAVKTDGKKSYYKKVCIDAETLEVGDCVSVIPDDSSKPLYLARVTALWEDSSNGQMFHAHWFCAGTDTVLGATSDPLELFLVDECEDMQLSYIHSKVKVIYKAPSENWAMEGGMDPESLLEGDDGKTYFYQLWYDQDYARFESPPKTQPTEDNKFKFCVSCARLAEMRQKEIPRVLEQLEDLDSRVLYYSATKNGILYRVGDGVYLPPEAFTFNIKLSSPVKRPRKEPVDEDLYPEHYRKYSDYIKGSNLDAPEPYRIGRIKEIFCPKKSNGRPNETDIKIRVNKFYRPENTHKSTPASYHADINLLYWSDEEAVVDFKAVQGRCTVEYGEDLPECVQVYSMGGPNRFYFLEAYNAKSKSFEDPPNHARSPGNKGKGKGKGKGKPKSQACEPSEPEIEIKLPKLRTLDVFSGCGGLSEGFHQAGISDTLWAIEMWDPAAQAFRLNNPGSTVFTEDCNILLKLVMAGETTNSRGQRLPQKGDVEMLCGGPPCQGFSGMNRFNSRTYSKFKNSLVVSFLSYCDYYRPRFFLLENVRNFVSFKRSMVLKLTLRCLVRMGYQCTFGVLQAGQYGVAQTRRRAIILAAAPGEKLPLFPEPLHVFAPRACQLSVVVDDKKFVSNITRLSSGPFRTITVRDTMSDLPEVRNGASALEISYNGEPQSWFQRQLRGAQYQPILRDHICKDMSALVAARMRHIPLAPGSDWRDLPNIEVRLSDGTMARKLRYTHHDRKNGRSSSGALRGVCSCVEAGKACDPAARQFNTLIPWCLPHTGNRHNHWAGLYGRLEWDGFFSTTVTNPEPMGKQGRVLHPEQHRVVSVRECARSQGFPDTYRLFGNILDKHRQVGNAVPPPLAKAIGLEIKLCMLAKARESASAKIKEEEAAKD
# LMPTP inh: LMPTP phosphatase inhibitors, primary screen, biochemical, fluorescence intensity, uHTS | Low molecular weight phosphotyrosine protein phosphatase (Homo sapiens), P24666 | recombinant LMPTP-A, OMFP fluorogenic substrate | inhibition, % at 20 µM | hit rate 0.22% among 360,000;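 active = compounds that cut the enzyme signal by at least half of the control window in the single-dose screen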
#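 Test system: LMPTP-A phosphatase enzyme. Amount: LMPTP-A at 0.625 nM final in the reaction. Reagent: OMFP substrate, 400 µM final. Times: 50 min at room temperature. Signal: endpoint fluorescence intensity from OMFP dephosphorylation. Read-out basis: % inhibition. Benchmarks: no-enzyme and uninhibited controls.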
# SUMO1 PPI mod: modulators of SUMO1 protein-protein interactions, primary screen, biochemical, uHTS | hit rate 0.33% among 360,000 | AID 602429, 2012 | Small ubiquitin-related modifier 1 (Homo sapiens), P63165 | inhibition, % at 20 µM | SUMO1 binding to a labelled peptide, TR-FRET, 1 h; in the data active = inhibition above about 37%
# STEP inh: STEP phosphatase inhibitors, primary screen, biochemical, fluorescence intensity, uHTS; recombinant STEP, OMFP fluorogenic substrate; hit rate 0.25% among 360,000; AID 588621, 2011; inhibition, % at 20 µM; Tyrosine-protein phosphatase non-receptor type 5 (Homo sapiens), P54829;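 active = inhibition at 20 µM, scaled per plate between control wells, above about 37%, limit read from the data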
#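 System: STEP (striatal-enriched tyrosine phosphatase) enzyme, cell-free; medium: Bis-Tris pH 6.0 buffer with DTT, detergent; dosing: 20 µM, 1% DMSO; times: reaction 20 min, ambient temperature; detection: fluorescence, 480/540 nm; read-out basis: normalized % inhibition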
# Scp1 inh: Scp-1 phosphatase inhibitors, primary screen, biochemical, colorimetric, uHTS | Recombinant Scp1, phosphopeptide, malachite green phosphate absorbance | Carboxy-terminal domain RNA polymerase II polypeptide A small phosphatase 1 (Homo … | inhibition, % at 20 µM | hit rate 0.88% among 340,000;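 active = inhibition above about 50% at 20 µM, limit read from the data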
#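 Test system: SCP-1 phosphatase catalytic domain, residues 76-261; measured by: colorimetric phosphate reagent with accelerator and stabiliser, absorbance at 630 nm; timing: enzyme reaction 45 min at room temperature, colour 5 min, stabilisation 30 min; also added: Phosphorylated 17-residue peptide substrate; compound dosing: one concentration, 20 µM, with 1.0% DMSO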
# Casp6 inh: human caspase-6 inhibitors, primary screen, biochemical, VEID-R110 fluorescence, single point, set 2. purified caspase-6, Z-VEID-R110 cleavage fluorescence. hit rate 0.53% among 350,000. P55212. inhibition, % at 12.5 µM. AID 686996, 2013;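 active = mean inhibition across replicates at least about 35%, with every replicate also reaching that limit, limit read from the data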
# Scp1 confirm: Scp-1 phosphatase inhibitors, retest, confirmation, biochemical, colorimetric, single concentration | hit rate 61% among 2,500 | recombinant SCP-1 catalytic domain, phosphate release, malachite green absorbance | inhibition, % at 20 µM | shares compounds with Scp1 inh | AID 540281, 2011
# MG interference: colorimetric readout interference by compounds, confirmation, artefact control for Scp-1 inhibitor project, biochemical, single concentration; apparent inhibition (interference), % at 20 µM; 2,500 tested, under 10 active; Colorimetric interference counterscreen, malachite green absorbance 630 nm; shares compounds with Scp1 inh;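 also: compounds added after enzyme reaction finished so only phosphate colour detection is probed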
# Scp-1 Tm shift: Scp-1 binding by thermal shift, confirmation, orthogonal assay for Scp-1 inhibitor project, biophysical, differential scanning fluorimetry | shares compounds with Scp1 inh | Recombinant SCP1, Sypro Orange thermal shift Tm | thermal shift relative to vanadate control, % at 40 µM | hit rate 25% among 1,500;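 active = substances whose mean melting-temperature shift, as a percentage of the reference inhibitor's shift, reaches about 5.3%, limit read from the data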
# Numbers stand for hits; n = inactive; x = not tested or not shown. An excerpt weighted towards active compounds, which were near 1.7% of everything screened.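 The calls were made as follows, unless noted: active = inhibition of at least 30% at 20 µM; inactive = the rest.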
SMILES,DNMT1 inh,LMPTP inh,SUMO1 PPI mod,STEP inh,Scp1 inh,Casp6 inh,Scp1 confirm,MG interference,others
Cc1ccc(C)c(C(C)NC(=S)NC2CCCCC2)c1 (stereo unspecified),n,n,n,n,n,n,x,x,
O=C(O)CCc1ccc(-c2ccc(F)cc2)n1CCC(=O)O,n,n,n,n,n,x,x,x,
CCN(CC)CCN(C(=O)CCOc1ccccc1)c1nc2ccc(F)cc2s1,n,n,n,n,n,n,x,x,
Cn1nnnc1SCC(=O)NNC(=O)c1ccc(F)cc1,n,n,n,n,n,n,x,x,
CC(C)NC(=O)CSc1ncccc1-c1nc2ccccc2[nH]1,n,n,n,n,n,n,x,x,
O=C(N/N=C/c1ccco1)c1ccc(NC(=O)c2ccc(Cl)cc2)cc1,n,63,n,n,77,n,40,n,Scp-1 Tm shift=n
CC(C)(C)C1CCC(OCC(O)CN2CCCC2)CC1 (stereo unspecified),n,n,n,n,n,n,x,x,
Cc1ccc(S(=O)(=O)NCCN2CCNC2=O)cc1,n,n,n,n,n,n,x,x,
CCOc1ccc(C2NCCc3cc(OC)c(OC)cc32)cc1OC (stereo unspecified),n,n,n,n,n,x,x,x,
CN(/N=C/c1ccncc1)c1cnn(-c2ccc(F)c(Cl)c2)c(=O)c1Cl,n,n,n,n,54,x,n,n,
Cc1ccc(NC(=O)c2cccnc2)c([N+](=O)[O-])c1,n,n,n,n,n,n,x,x,
CC1(C)NC(=O)N(CCCCOc2cccc(C(F)(F)F)c2)C1=O,n,n,n,n,n,x,n,n,
CCOCCCN1CC(C(=O)NCCc2ccccc2)CC1=O (stereo unspecified),n,n,n,n,n,x,n,n,
COC(=O)[C@@H](NC(=O)NC1CCN(Cc2ccccc2)CC1)C(C)C,n,n,n,n,n,x,x,x,
Cc1cc(C(F)(F)F)c(C#N)c(SCC(=O)Nc2nc3cc(Br)ccc3s2)n1,n,n,n,n,n,n,x,x,
O=C(Nc1ccc(O)c(-c2nc3ccccc3s2)c1)c1cc(=O)c2ccccc2o1,n,52,n,n,80,x,68,n,Scp-1 Tm shift=n
CC(=O)c1cccc(NC(=O)COc2cc3oc(=O)c(CC(C)O)c(C)c3cc2Cl)c1 (stereo unspecified),n,n,n,n,51,n,46,n,Scp-1 Tm shift=n
C=C1CN(CC(=O)OC)S(=O)(=O)c2ccccc21,n,n,n,n,n,n,x,x,
CC(C)OCCOc1ccc2oc(-c3ccco3)cc(=O)c2c1,n,n,n,n,61.3,35.0,59.9,n,Scp-1 Tm shift=n
COc1ccc(/C=C/C(=O)OCC(=O)NCc2ccco2)cc1OC,n,n,n,n,52,x,59,n,Scp-1 Tm shift=n
COc1cccc(OCc2cc(C(=O)N(C)CCOc3ccc(C)cc3)no2)c1,n,n,n,n,55,x,n,n,
N=c1nc2n(cc1F)C1OC(CO)C(O)C1O2 (stereo unspecified),n,n,n,n,71.5,n,n,n,
CCN(C(=O)COC(=O)c1[nH]c(C)c(C(C)=O)c1C)C1CCS(=O)(=O)C1 (stereo unspecified),n,n,n,n,70,x,n,n,
Cc1ccc(NC(=O)c2cccc(C(=O)Nc3ccc(C)cc3C(=O)O)c2)c(C(=O)O)c1,n,n,n,n,57,n,54,n,Scp-1 Tm shift=n
O=C1CCCN1CCCNS(=O)(=O)c1ccc(F)c(F)c1,n,n,n,n,n,n,n,n,
SMILES,DNMT1 inh,LMPTP inh,SUMO1 PPI mod,STEP inh,Scp1 inh,Casp6 inh,Scp1 confirm,MG interference,others
CCCc1n(CC(O)COCC2CC=CCC2)c2ccccc2[n+]1C (stereo unspecified),n,n,n,n,67,n,n,n,
CCN(CC)C(=O)Cn1c(C)c(/C=C/c2cc[n+](C)cc2)c2ccccc21,n,n,n,n,63,n,n,n,
COc1ccc(Br)cc1/C=C/c1ccc2cccc(O)c2n1,n,n,n,n,n,n,x,x,
CCCCNC(=O)C1CC(=O)N(CCc2ccccc2)C1 (stereo unspecified),n,n,n,n,n,n,x,x,
CCOC(=O)C(=O)Cc1cccnn1,66,n,43,n,75,44,44,n,Scp-1 Tm shift=12
O=C(NCCS(=O)(=O)N1CCN(c2ccccc2F)CC1)C1CC(=O)N(c2ccccc2)C1 (stereo unspecified),n,n,n,n,n,n,x,x,
Cc1csc(NC(=O)c2cccs2)n1,n,n,n,n,n,x,x,x,
COc1ccc(C(=O)OCC(=O)NCc2ccco2)cc1OC,n,n,n,n,56,x,53,n,Scp-1 Tm shift=n
CC1=C(C(=O)OCC(Br)(Br)Br)C(c2cccc([N+](=O)[O-])c2)NC(=O)N1CCCC(=O)O (stereo unspecified),n,n,n,n,n,n,x,x,
CCNc1nc(NCC)n2c(SCC(=O)Nc3ccc(OC(F)F)cc3)nnc2n1,n,n,n,n,68,n,39,n,Scp-1 Tm shift=n
CCOC(=O)C1=C(O)/C(=C/c2ccc(OCC(=O)O)c(OCC)c2)SC1=Nc1ccccc1,n,n,n,n,n,n,x,x,
Cc1ccc(CCN2CC(C(=O)NCCCN3CCOCC3)CC2=O)cc1 (stereo unspecified),n,n,n,n,n,x,n,n,
COc1ccc(-n2c(SCC(=O)NCCC(C)C)nc3ccsc3c2=O)cc1,n,n,n,n,n,x,x,x,
CCCc1n(CC(O)COCc2ccccc2)c2ccccc2[n+]1C (stereo unspecified),n,n,n,n,n,n,x,x,
CC(=O)N1CCCCN2[C@H](CO)[C@H](c3ccc(-c4ccccc4)cc3)[C@H]2C1,x,x,x,x,x,n,x,x,
O=C(NCc1ccc(F)cc1)C1CC(=O)N(CCc2ccccc2)C1 (stereo unspecified),n,n,n,n,n,x,n,n,
